# Experimental data as given in ChEMBL document CHEMBL2046332, “Substrate analog studies of the ω-regiospecificity of Mycobacterium tuberculosis cholesterol metabolizing cytochrome P450 enzymes CYP124A1, CYP125A1 and CYP142A1” (Bioorg Med Chem, 2012).
# Calls of active or inactive are those of the source. The calls are words filed in the database; no cut-off is given here.
# How the values were obtained:
# [1] = tested on: Mycobacterium tuberculosis; test: Activity of Mycobacterium tuberculosis CYP142A1 assessed as compound oxidation at 50 uM incubated for 1 hr at 25 degC by GC-MS method
# Summary of the method: (§1)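 Each P450 (250 nM) was incubated with 50 μM substrate, 5 μg catalase, 50 μg/mL ferredoxin, 0.16 U/mL ferredoxin-NADP+ reductase, and an NADPH-regenerating system (1 mM glucose-6-phosphate, 2.4 U/mL G6P dehydrogenase, 5 mM MgCl2, 800 μM NADP+). Buffer was 50 mM potassium phosphate pH 7.5, 25 °C, 1 h. Quenched with HCl, extracted into hexanes, TMS-derivatised, GC-MS. Controls lacked P450 or NADPH.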
# [2] = tested on: Mycobacterium tuberculosis; test: Activity of Mycobacterium tuberculosis CYP124A1 assessed as compound oxidation at 50 uM incubated for 1 hr at 25 degC by GC-MS method; summary of the method: as §1
# [3] = tested on: Mycobacterium tuberculosis; test: Binding affinity to Mycobacterium tuberculosis CYP142A1 assessed as type 1 binding mode at 0.05 to 0.2 uM by UV-visible spectrophotometry
# Summary of the method: (§2)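 Spectral titration of each P450 with steroid solubilised in methyl β-cyclodextrin. Ligand-induced low-spin/high-spin shifts were followed in the Soret region and at ~650 nm to assign binding type. Absolute spectra of the P450–steroid complexes were also examined.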
# [4] = tested on: Mycobacterium tuberculosis; test: Binding affinity to Mycobacterium tuberculosis CYP124A1 assessed as type 1 binding mode at 0.05 to 0.2 uM by UV-visible spectrophotometry; summary of the method: as §2
# [5] = tested on: Mycobacterium tuberculosis; test: Activity of Mycobacterium tuberculosis CYP142A1 assessed as apparent turnover number at 50 uM incubated for 1 hr at 25 degC by GC-MS method; summary of the method: as §1
# [6] = target: T1, Steroid C26-monooxygenase (Mycobacterium tuberculosis, UniProt P9WPP1); test: Binding affinity to Mycobacterium tuberculosis CYP125A1 assessed as type 1 binding mode at 0.05 to 0.2 uM by UV-visible spectrophotometry; summary of the method: as §2
# T1 sequence (P9WPP1 whole entry): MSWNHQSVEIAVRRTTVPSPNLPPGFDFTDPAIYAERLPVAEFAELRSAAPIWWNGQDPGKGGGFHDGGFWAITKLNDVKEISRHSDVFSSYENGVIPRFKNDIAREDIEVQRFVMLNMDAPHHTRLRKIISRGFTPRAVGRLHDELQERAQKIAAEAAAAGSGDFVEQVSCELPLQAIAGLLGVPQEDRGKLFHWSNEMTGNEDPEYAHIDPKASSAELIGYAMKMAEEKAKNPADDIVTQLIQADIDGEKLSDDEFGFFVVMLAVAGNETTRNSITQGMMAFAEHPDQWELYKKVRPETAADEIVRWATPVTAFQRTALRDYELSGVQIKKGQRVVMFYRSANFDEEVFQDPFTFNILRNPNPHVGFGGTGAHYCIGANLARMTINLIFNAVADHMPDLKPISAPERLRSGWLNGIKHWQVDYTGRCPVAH
# [7] = tested on: Mycobacterium tuberculosis; test: Activity of Mycobacterium tuberculosis CYP124A1 assessed as apparent turnover number at 50 uM incubated for 1 hr at 25 degC by GC-MS method; summary of the method: as §1
# [8] = target: T1, Steroid C26-monooxygenase; test: Activity of Mycobacterium tuberculosis CYP125A1 assessed as apparent turnover number at 50 uM incubated for 1 hr at 25 degC by GC-MS method; summary of the method: as §1
# [9] = tested on: Mycobacterium tuberculosis; test: Time dependent inhibition of Mycobacterium tuberculosis CYP142A1 at 50 uM incubated up to 3 hrs by HPLC
# Summary of the method: (§3)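 P450 (5 μM) was pre-incubated with 50 μM test sterol in 50 mM potassium phosphate pH 7.5 with ferredoxin, reductase, catalase and NADPH-regenerating system. Controls received MβCD vehicle only. Aliquots taken over time were diluted twenty-fold into buffer with 50 μM cholest-4-en-3-one, spinach ferredoxin, reductase and 1 mM NADPH, run 10 min at 25 °C, and analysed by HPLC. Residual activity = % of control.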
# [10] = tested on: Mycobacterium tuberculosis; test: Time dependent inhibition of Mycobacterium tuberculosis CYP124A1 at 50 uM incubated up to 3 hrs by HPLC; summary of the method: as §3
# [11] = tested on: Mycobacterium tuberculosis; test: Activity of Mycobacterium tuberculosis CYP142A1 assessed as relative apparent turnover number at 50 uM incubated for 1 hr at 25 degC by GC-MS method relative to cholesterol
# [12] = target: T1, Steroid C26-monooxygenase; test: Activity of Mycobacterium tuberculosis CYP125A1 assessed as relative apparent turnover number at 50 uM incubated for 1 hr at 25 degC by GC-MS method relative to cholesterol
# [13] = tested on: Mycobacterium tuberculosis; test: Activity of Mycobacterium tuberculosis CYP124A1 assessed as relative apparent turnover number at 50 uM incubated for 1 hr at 25 degC by GC-MS method relative to cholesterol
# [14] = Binding affinity to Mycobacterium tuberculosis CYP124A1 by UV-visible spectrophotometry; details: read-out: Kd(app); summary of the method: as §2
# [15] = target: T1, Steroid C26-monooxygenase; test: Binding affinity to Mycobacterium tuberculosis CYP125A1 assessed as type 1a binding mode at > 0.05 to 0.2 uM by UV-visible spectrophotometry; summary of the method: as §2
# [16] = target: T1, Steroid C26-monooxygenase; test: Binding affinity to Mycobacterium tuberculosis CYP125A1 by UV-visible spectrophotometry; details: read-out: Kd(app); summary of the method: as §2
Compound,Activity [1],Activity [2],Activity [3],Activity [4],Kcat(app) [5] [s⁻¹],Activity [6],Kcat(app) [7] [s⁻¹],Kcat(app) [8] [s⁻¹],Activity [11] [%],Activity [12] [%],further results
C=CCCC[C@@H](C)[C@H]1CC[C@H]2[C@@H]3CCC4=CC(=O)CC[C@]4(C)[C@H]3CC[C@]12C,Active,Active,,,,,,,,,
CC(C)CCC[C@@H](C)[C@H]1CC[C@H]2[C@@H]3CC=C4C[C@@H](O)CC[C@]4(C)[C@H]3CC[C@]12C [CHOLESTEROL],,,Active,Active,0.278,Active,0.025,0.467,,,
C=CCCC[C@@H](C)[C@H]1CC[C@H]2[C@@H]3CC=C4C[C@@H](O)CC[C@]4(C)[C@H]3CC[C@]12C,,,Active,Active,0.0183,Active,0.0005,0.0367,6.7,8,inhibition [9]: inactive; inhibition [10]: inactive; Activity [13]: 1.9%
C=C(C)CCC[C@@H](C)[C@H]1CC[C@H]2[C@@H]3CC=C4C[C@@H](O)CC[C@]4(C)[C@H]3CC[C@]12C,,,Active,Active,0.0183,,0.00667,0.178,6.7,37,Kd [14]: 0.15 µM; Activity [15]: Active; Kd [16]: 0.25 µM; Activity [13]: 26.2%
C[C@H](CCCBr)[C@H]1CC[C@H]2[C@@H]3CCC4=CC(=O)CC[C@]4(C)[C@H]3CC[C@]12C,Active,Active,,,,,,,,,
CCC(C)CCC[C@@H](C)[C@H]1CC[C@H]2[C@@H]3CCC4=CC(=O)CC[C@]4(C)[C@H]3CC[C@]12C (mixture of isomers),Active,Active,,,,,,,,,
C[C@H](CCCBr)[C@H]1CC[C@H]2[C@@H]3CC=C4C[C@@H](O)CC[C@]4(C)[C@H]3CC[C@]12C,,,Active,Active,,,,,,,Activity [15]: Active
CCCCC[C@@H](C)[C@H]1CC[C@H]2[C@@H]3CC=C4C[C@@H](O)CC[C@]4(C)[C@H]3CC[C@]12C,,,Active,Active,0.0317,Active,0.0117,0.085,11.7,18,Activity [13]: 48.6%
CSCCC[C@@H](C)[C@H]1CC[C@H]2[C@@H]3CC=C4C[C@@H](O)CC[C@]4(C)[C@H]3CC[C@]12C,,,Active,Active,,,,,,,Activity [15]: Active
CC(Br)CCC[C@@H](C)[C@H]1CC[C@H]2[C@@H]3CC=C4C[C@@H](O)CC[C@]4(C)[C@H]3CC[C@]12C (mixture of isomers),,,Active,Active,0.299,Active,0.0168,0.3037,107,65.1,Activity [13]: 67.3%
CC(Cl)CCC[C@@H](C)[C@H]1CC[C@H]2[C@@H]3CC=C4C[C@@H](O)CC[C@]4(C)[C@H]3CC[C@]12C (mixture of isomers),,,Active,Active,0.15,Active,0.0075,0.122,53.7,26,Activity [13]: 29.8%
CC(Cl)CCC[C@@H](C)[C@H]1CC[C@H]2[C@@H]3CCC4=CC(=O)CC[C@]4(C)[C@H]3CC[C@]12C (mixture of isomers),Active,Active,,,,,,,,,
C=C(C)CCC[C@@H](C)[C@H]1CC[C@H]2[C@@H]3CCC4=CC(=O)CC[C@]4(C)[C@H]3CC[C@]12C,Active,Active,,,,,,,,,
CC(C)=CCC[C@@H](C)[C@H]1CC[C@@]2(C)C3=C(CC[C@]12C)[C@@]1(C)CC[C@H](O)C(C)(C)[C@@H]1CC3 [LANOSTEROL],,,Active,Active,0.368,Active,,0.1728,132,37,
CC(C)CCC[C@@H](C)[C@H]1CC[C@H]2[C@@H]3CC[C@@H]4CC(=O)CC[C@]4(C)[C@H]3CC[C@]12C,Active,Active,,,,,,,,,
CSCCC[C@@H](C)[C@H]1CC[C@H]2[C@@H]3CCC4=CC(=O)CC[C@]4(C)[C@H]3CC[C@]12C,Active,Active,,,,,,,,,
CC(C)=CCC[C@@H](C)[C@H]1CC[C@H]2[C@@H]3CCC4=CC(=O)CC[C@]4(C)[C@H]3CC[C@]12C,Active,Active,,,,,,,,,
CC(C)CCC[C@@H](C)[C@H]1CC[C@H]2[C@@H]3CC[C@@H]4C[C@@H](O)CC[C@]4(C)[C@H]3CC[C@]12C [COPROSTANOL],,,Active,Active,0.12,Active,0.0172,0.2373,43.1,50.9,Activity [13]: 68.4%
CCC(C)CCC[C@@H](C)[C@H]1CC[C@H]2[C@@H]3CC=C4C[C@@H](O)CC[C@]4(C)[C@H]3CC[C@]12C (mixture of isomers),,,Active,Active,0.163,Active,,0.317,58.7,68.1,
CC(C)=CCC[C@@H](C)[C@H]1CC[C@@]2(C)C3=C(CC[C@]12C)[C@@]1(C)CCC(=O)C(C)(C)[C@@H]1CC3,Active,Active,,,,,,,,,
CC(C)CCC[C@@H](C)[C@H]1CC[C@H]2[C@@H]3CCC4=CC(=O)CC[C@]4(C)[C@H]3CC[C@]12C [4-CHOLESTEN 3-ONE],Active,Active,Active,Active,,Active,,,,,
CC(C)=CCC[C@@H](C)[C@H]1CC[C@H]2[C@@H]3CC=C4C[C@@H](O)CC[C@]4(C)[C@H]3CC[C@]12C [DESMOSTEROL],,,Active,Active,0.115,Active,0.0228,0.2215,41.4,47.5,Activity [13]: 91.2%
CCCCC[C@@H](C)[C@H]1CC[C@H]2[C@@H]3CCC4=CC(=O)CC[C@]4(C)[C@H]3CC[C@]12C,Active,Active,,,,,,,,,
CC(Br)CCC[C@@H](C)[C@H]1CC[C@H]2[C@@H]3CCC4=CC(=O)CC[C@]4(C)[C@H]3CC[C@]12C (mixture of isomers),Active,Active,,,,,,,,,
